Measurements: ChEMBL document CHEMBL4831540, “Discovery of Aficamten (CK-274), a Next-Generation Cardiac Myosin Inhibitor for the Treatment of Hypertrophic Cardiomyopathy” (J Med Chem, 2021)
In brackets after ≈: the same amount, converted by molar mass.

Assays:
[1] = Plasma protein binding in rat plasma assessed as unbound concentration at 5 uM incubated for 6 hrs by HPLC analysis; assay type: ADME, cell-free
[2] = Clearance in Sprague-Dawley rat at 1 mg/kg; assay type: ADME, organism-based; conditions: in vivo
How it was run: (§1)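 Rat PK with iv and po administration at 1 mg/kg. Clearance and half-life came from the iv arm, and bioavailability from the iv/po comparison.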

[3] = Clearance in Sprague-Dawley rat at 1 mg/kg; conditions: in vivo
[4] = Metabolic stability in rat liver microsomes assessed as intrinsic clearance measured upto 90mins by HPLC/MS/MS analysis; assay type: ADME, Microsome; conditions: read-out: CLH
[5] = (§2) Inhibition of full-length myosin ATPase activity in bovine cardiac myofibrils; assay type: subcellular, Bos taurus, Heart
How it was run: (§3)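 Bovine cardiac myofibril ATPase assay run at a calcium level giving 75% of maximal activity.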

[6] = Plasma protein binding in rat assessed as unbound fraction; assay type: ADME, cell-free
[7] = Half life in Sprague-Dawley rat at 1 mg/kg; assay type: ADME, organism-based; conditions: in vivo; how it was run: as §1
[8] = Metabolic stability in human liver microsomes assessed as intrinsic clearance measured upto 90mins by HPLC/MS/MS analysis; assay type: ADME, Microsome; conditions: read-out: CLH
[9] = Bioavailability in Sprague-Dawley rat at 1 mg/kg, po or 1 mg/kg, iv; assay type: ADME, organism-based; conditions: in vivo; how it was run: as §1
Bos taurus = species: Bos taurus; experiment: as §2; assay type: subcellular; conditions: Heart, Myofibril; how it was run: as §3
[10] = Bioavailability in Sprague-Dawley rat at 2 to 6 mg/kg, po and 1 mg/kg, iv; conditions: in vivo
[11] = Solubility of the compound at pH 6.8 by shake flask method; assay type: physicochemical; conditions: buffer
How it was run: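 Shake-flask solubility at pH 6.8; solid form not characterized.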

[12] = Plasma protein binding in human assessed as unbound fraction; assay type: ADME, cell-free
[13] = Unbound clearance in Sprague-Dawley rat at 0.5 mg/kg; assay type: ADME, organism-based; conditions: in vivo
How it was run: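 Rat in vivo clearance at a 0.5 mg/kg dose was divided by the rat plasma free fraction to give unbound clearance.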

[14] = Oral bioavailability in Sprague-Dawley rat at 2 mg/kg; assay type: ADME, organism-based; conditions: in vivo
How it was run: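 Multi-species PK study in male animals, n = 3 per group (dog IV arm n = 2). Iv and oral dosing with plasma concentration–time profiles yielding Cmax, tmax, AUC0–t, CL, Vss, t1/2 and F.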

Row | SMILES | fraction unbound at 6 h, 5 µM [1] | CLint scaled [4] [mL/min/kg] | IC50 [5] [µM] | fraction unbound [6] | CLint scaled [8] [mL/min/kg] | further results
1 | CCc1nc(-c2ccc3c(c2)CC[C@H]3NC(=O)c2cnc(C)o2)no1 | 0.18 | < 21 | 1.7 | 0.046 | < 11 | clearance [2]: 21 mL/min/kg; clearance [3]: 21 mL/min/kg; half-life [7]: 4.1 h; bioavailability [9]: 13%
2 | CCc1nc(-c2ccc3c(c2)CCN3C(=O)c2ccccc2)no1 |  |  | > 39 |  |  | IC15 (Bos taurus): > 39 µM
3 | CCc1nc(-c2ccc3c(c2)CCN3C(=O)Nc2ccccc2)no1 |  |  | > 39 |  |  | IC15 (Bos taurus): > 39 µM
4 | CCc1nc(-c2ccc3c(c2)CC[C@H]3NC(=O)c2nnn(C)n2)no1 | 0.29 | < 21 | 0.9 | 0.11 | < 11 | clearance [2]: 20 mL/min/kg; clearance [3]: 20 mL/min/kg; bioavailability [10]: 53%; half-life [7]: 6.3 h
5 | CCc1nc(-c2ccc3c(c2)CCN3C(=O)Cc2ccccc2)no1 |  |  | 19.1 |  |  | IC15 (Bos taurus): 3.5 µM
6 | Cc1cc(C(=O)N[C@@H]2CCc3cc(-c4noc(C5CC5)n4)ccc32)ccn1 | 0.049 | < 21 | 1.9 |  | < 11 | clearance [2]: 3 mL/min/kg; clearance [3]: 3 mL/min/kg; half-life [7]: 13.8 h; bioavailability [9]: 70%
7 | Cc1nc(-c2ccc3c(c2)CCC3NC(=O)c2oncc2C)no1 (racemic) | 0.064 | 46 | 2.5 |  | < 11 | 
8 | Cn1cc(C(=O)N[C@@H]2CCc3cc(-c4noc(C5CC5)n4)ccc32)cn1 |  |  | 2.7 | 0.042 |  | solubility thermodynamic [11]: 33 µM (≈ 11.5 µg/mL); fraction unbound [12]: 0.056
9 | Cc1nc(-c2ccc3c(c2)CC[C@H]3NC(=O)c2cnn(C)c2)no1 | 0.065 | < 21 | 4.4 | 0.065 | < 11 | solubility thermodynamic [11]: 86 µM (≈ 27.8 µg/mL); CL free [13]: 32.3 mL/min/kg; fraction unbound [12]: 0.14
10 | CCc1nc(-c2ccc3c(c2)CCN3CCc2ccccc2)no1 |  |  | > 39 |  |  | IC15 (Bos taurus): 3.4 µM
11 | CCc1nc(-c2ccc3c(c2)CCN3C(=O)NCc2ccccc2)no1 |  |  | > 39 |  |  | IC15 (Bos taurus): > 39 µM
12 | Cc1nc(-c2ccc3c(c2)CCC3NC(=O)c2nnn(C)n2)no1 (racemic) | 0.19 | < 21 | 5.1 |  | < 11 | 
13 | CC(C)c1nc(-c2ccc3c(c2)CC[C@H]3NC(=O)c2cnn(C)c2)no1 |  |  | 4.1 |  |  | 
14 | Cn1nnc(C(=O)N[C@@H]2CCc3cc(-c4noc(C5CC5)n4)ccc32)n1 | 0.12 | < 21 | 1 | 0.077 | < 11 | clearance [2]: 5 mL/min/kg; clearance [3]: 5 mL/min/kg; half-life [7]: 17.8 h; bioavailability [14]: 100%
15 | CCc1nc(-c2ccc3c(c2)CCN3C(=O)CSc2ccccc2)no1 |  |  | > 39 |  |  | IC15 (Bos taurus): > 39 µM
16 | CCc1nc(-c2ccc3c(c2)CCN3C(=O)COc2ccccc2)no1 |  |  | 2.7 |  |  | IC15 (Bos taurus): 0.9 µM
17 | Cc1cc(C(=O)NC2CCc3cc(-c4noc(C)n4)ccc32)ccn1 (racemic) | 0.097 | < 21 | 7.1 |  | < 11 | 
18 | Cc1nc(-c2ccc3c(c2)CC[C@@H]3NC(=O)c2cnn(C)c2)no1 | 0.15 | < 21 | > 39 |  | < 11 | CL free [13]: 395 mL/min/kg
19 | Cc1cc(C(=O)N[C@@H]2CCc3cc(-c4noc(C(C)C)n4)ccc32)ccn1 | 0.053 | 23 | 2.7 |  | < 11 | clearance [2]: 14 mL/min/kg; clearance [3]: 14 mL/min/kg; half-life [7]: 4.6 h; bioavailability [9]: 79%

Row | SMILES | fraction unbound at 6 h, 5 µM [1] | CLint scaled [4] [mL/min/kg] | IC50 [5] [µM] | fraction unbound [6] | CLint scaled [8] [mL/min/kg] | further results
20 | Cn1cc(C(=O)N[C@@H]2CCc3cc(-c4noc(CCO)n4)ccc32)cn1 |  |  | > 39 |  |  | 
21 | COCCc1nc(-c2ccc3c(c2)CC[C@H]3NC(=O)c2cnn(C)c2)no1 |  |  | > 39 |  |  | 
22 | COCc1nc(-c2ccc3c(c2)CC[C@H]3NC(=O)c2cnn(C)c2)no1 | 0.082 | < 21 | 6.8 | 0.082 | < 11 | solubility thermodynamic [11]: 63 µM (≈ 22.3 µg/mL); fraction unbound [12]: 0.12
23 | CCc1nc(-c2ccc3c(c2)CC[C@H]3NC(=O)c2ccnc(C)c2)no1 | 0.084 | 23 | 1.2 | 0.021 | < 11 | clearance [2]: 13 mL/min/kg; clearance [3]: 13 mL/min/kg; half-life [7]: 3.5 h; bioavailability [9]: 32%
24 | Cn1cc(C(=O)N[C@@H]2CCc3cc(-c4noc(C5CCC5)n4)ccc32)cn1 |  |  | 3.2 |  |  | solubility thermodynamic [11]: 14 µM (≈ 5.09 µg/mL)
25 | Cn1cc(C(=O)N[C@@H]2CCc3cc(-c4ncon4)ccc32)cn1 |  |  | > 39 |  |  | 
26 | CCc1nc(-c2ccc3c(c2)CCN3C(=O)OCc2ccccc2)no1 |  |  | > 39 |  |  | IC15 (Bos taurus): 1.3 µM
27 | CC(C)c1nc(-c2ccc3c(c2)CC[C@H]3NC(=O)c2nnn(C)n2)no1 | 0.17 | < 21 | 1.9 | 0.089 | < 11 | clearance [2]: 16 mL/min/kg; clearance [3]: 16 mL/min/kg; half-life [7]: 4.6 h; bioavailability [9]: 52%
28 | CCc1nc(-c2ccc3c(c2)CCN3C(=O)CCc2ccccc2)no1 |  |  | > 39 |  |  | IC15 (Bos taurus): > 39 µM
29 | Cc1nc(-c2ccc3c(c2)CCC3NC(=O)c2ccccc2)no1 (racemic) | 0.043 | > 124 | 1.9 |  | 24 | 
30 | CCc1nc(-c2ccc3c(c2)CC[C@H]3NC(=O)c2ocnc2C)no1 | 0.1 |  | 0.8 | 0.051 | < 11 | clearance [2]: 40 mL/min/kg; clearance [3]: 40 mL/min/kg; half-life [7]: 14.7 h; bioavailability [9]: 0%
31 | Cc1cc(C(=O)NC2CCc3cc(-c4noc(C)n4)ccc32)on1 (racemic) | 0.072 | 48 | 8.1 |  | < 11 | 
32 | CCc1nc(-c2ccc3c(c2)CC[C@H]3NC(=O)c2cn[nH]c2)no1 | 0.2 | 66 | 1.1 | 0.2 | < 11 | clearance [2]: 63 mL/min/kg; clearance [3]: 63 mL/min/kg; half-life [7]: 1.4 h; bioavailability [9]: 10%
33 | CCc1nc(-c2ccc3c(c2)CC[C@H]3NC(=O)c2cc(C)ncn2)no1 | 0.092 | 24 | 1.8 | 0.046 | < 11 | clearance [2]: 20 mL/min/kg; clearance [3]: 20 mL/min/kg; half-life [7]: 5.9 h; bioavailability [9]: 26%
34 | CCc1nc(-c2ccc3c(c2)CC[C@H]3NC(=O)c2ccnnc2)no1 | 0.31 |  | 1.2 |  | < 11 | clearance [2]: 44 mL/min/kg; clearance [3]: 44 mL/min/kg; half-life [7]: 6.6 h; bioavailability [9]: 16%
35 | CCc1nc(-c2ccc3c(c2)CCC3NC(=O)c2ccccc2)no1 (racemic) | 0.023 | > 124 | 1 |  | > 62 | 
36 | Cn1cc(C(=O)N[C@@H]2CCc3cc(-c4noc(C(F)F)n4)ccc32)cn1 | 0.024 | < 21 | 2.4 | 0.024 | < 11 | solubility thermodynamic [11]: 37 µM (≈ 13.3 µg/mL); fraction unbound [12]: 0.057
37 | Cc1nc(-c2ccc3c(c2)CCC3NC(=O)c2cnc(C)n2C)no1 (racemic) | 0.089 | < 21 | 7.6 |  | < 11 | 
